Screening data from PubChem BioAssay.
In the library only some 3.7% were active in any assay of this set; here they are far more common.
HCV NS3 hel inh: HCV NS3 helicase inhibition; NS3 helicase DNA unwinding, Cy5 molecular beacon fluorescence; inhibition, % at 10.9 µM; 290,000 tested, 0.56% active; AID 1800;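 active means inhibition above the mean of all tested compounds plus 3 SD, set per campaign, cut at about 35% in these data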;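 further: 0% = DMSO wells and 100% = thioflavine S control wells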
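assay system = NS3 helicase fragment of HCV | buffer or medium = MOPS pH 6.5, MgCl2, DTT, Tween20, BSA | timing = 60 min unwinding reaction at 25 °C after ATP addition | signal = Cy5 beacon fluorescence read at start and 1 h | read-out basis = % inhibition of unwinding | control set = low DMSO, high thioflavine S at 110 µM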
rCAG RNA binder: r(CAG) repeat RNA binding | TO-PRO-1 dye displacement fluorescence | AID 651821 | 370,000 tested, 1.3% active | inhibition, % at 3 µM;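 active means inhibition above the plate cutoff, the mean of all test compounds on that plate plus 3 SD, cut at about 35% in these data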;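 further: 0% = DMSO alone and 100% = 100 µM mitoxantrone as full dye displacement; higher means more dye released from RNA so lower well fluorescence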
TAAR1 antagonist: antagonists of human TAAR1. Q96RJ0. CHO RD-HGA16 TAAR1, Fluo-8 calcium fluorescence, antagonist. inhibition, % at 3 µM. 360,000 tested, 1.5% active;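 active means inhibition above a per-plate cutoff, the mean inhibition of test compounds on that plate plus 3 SD, cut at about 49% in these data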;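 further: 0% = DMSO plus EC80 beta-PEA response and 100% = DMSO alone without agonist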
Target sequence (Q96RJ0 whole entry, looked up): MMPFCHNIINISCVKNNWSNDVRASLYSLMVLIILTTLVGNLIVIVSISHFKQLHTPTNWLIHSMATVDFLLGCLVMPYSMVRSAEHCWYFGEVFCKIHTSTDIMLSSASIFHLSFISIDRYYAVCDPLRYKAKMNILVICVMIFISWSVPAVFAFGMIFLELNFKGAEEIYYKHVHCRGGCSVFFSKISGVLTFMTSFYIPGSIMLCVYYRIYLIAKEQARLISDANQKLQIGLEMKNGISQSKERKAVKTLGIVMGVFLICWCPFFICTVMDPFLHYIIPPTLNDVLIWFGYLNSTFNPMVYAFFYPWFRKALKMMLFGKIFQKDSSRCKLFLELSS
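Test system: CHO RD-HGA16 cells bearing hTAAR1 | Reagent: β-PEA, EC80 | Compound dosing: 3 µM, single point | Schedule: Dye loading 75 min at 37 °C, then 30 min room temperature | Signal: Calcium fluorescence with Fluo-8 | Evaluation: Percent inhibition of PEA-evoked calcium signal, max/basal emission ratio | Control set: DMSO-only wells and EC80 β-PEA-stimulated wells | Repeats: Singlicate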
TAAR1 ag: agonists of human TAAR1 | activation, % at 3 µM | 360,000 tested, 0.99% active | Q96RJ0 | CHO RD-HGA16 TAAR1, Fluo-8 calcium fluorescence; vehicle wells 0%, saturating PEA agonist 100%;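 active means activation above the mean activation of all test compounds in the run plus 3 SD, cut at about 38% in these data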
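Test system: RD-HGA16 (CHO) cells co-expressing Gα16 and hTAAR1 | Doses: Single dose, 3 µM | Schedule: 17-24 h seeding, 75 min 37 °C dye, 30 min RT | Evaluation: % activation from peak over basal fluorescence ratio, DMSO-to-PEA scaled | Technique: Kinetic Fluo-8 calcium fluorescence | Benchmarks: Low control DMSO, high control PEA (EC100)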
core dimer inh: blocks dimerization of HCV core protein | 300,000 tested, 0.33% active | TR-FRET GST/Flag-core106 dimerization, 1536-well | inhibition, % at 5 µM;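 active means inhibition above the mean of all tested compounds plus 3 SD, set per screening campaign, cut at about 45% in these data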
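System – GST-tagged and Flag-tagged HCV core protein residues 1-106 · Repeats – one well for each compound · Technique – TR-FRET 671 and 617 nm emission · Doses – one concentration, 5 µM, in 0.5% DMSO · Times – 4 h, 22.5 °C incubation · Also added – Eu donor and XL665 acceptor anti-tag antibodies · Measure – percent inhibition of core106 dimerization signal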
TAAR1 ag confirm: human TAAR1 agonism, confirmed; 2,400 tested, 82% active; CHO RD-HGA16 TAAR1, Fluo-8 calcium fluorescence; scaled: DMSO 0%, maximal phenethylamine 100%; activation, % at 3 µM; shares compounds with TAAR1 ag; AID 651783;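 active means activation above a cutoff set at the run's mean compound activation plus 3 SD, cut at about 39% in these data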
Ga16 nonsel ag: counter-screen for TAAR1 agonists: nonselective agonists in parental cells; 2,400 tested, 50% active; CHO-Ga16 parental, Fluo-8 calcium fluorescence; normalized to maximal ATP response, DMSO zero; activation, % at 3 µM; shares compounds with TAAR1 ag;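 active means activation above the run cutoff, the mean activation over all tested wells plus 3 SD, cut at about 12% in these data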;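 further: 0% = DMSO wells and 100% = maximal ATP response on the peak over basal ratio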
TAAR1 desens: human TAAR1 agonist that also desensitizes the receptor | shares compounds with TAAR1 ag | CHO RD-HGA16 hTAAR1, Fluo-8 calcium, beta-PEA response inhibition | inhibition, % at 3 µM | 2,400 tested, 46% active | AID 651951;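 active means inhibition above the run cutoff, the mean inhibition of all test compounds plus 3 SD, cut at about 49% in these data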;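 further: beta-PEA stimulus applied at its EC80; loss of beta-PEA calcium signal after compound pretreatment read as receptor desensitization; 0% = DMSO with beta-PEA at EC80 and 100% = DMSO alone without agonist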
Ga16 antag count: counter-screen for TAAR1 agonists: nonselective Ga16 antagonists; inhibition, % at 3 µM; CHO-Ga16 ATP-induced calcium, Fluo-8 fluorescence; 2,400 tested, 39% active; shares compounds with TAAR1 ag;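 active means inhibition above the plate's mean compound inhibition plus 3 SD, computed per plate, cut at about 22% in these data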;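 further: 0% = EC80 ATP with DMSO and 100% = DMSO wells without ATP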
An asterisk follows results filed as active; i = inactive; / = not tested or not shown; + = active, no number.

SMILES	HCV NS3 hel inh	rCAG RNA binder	TAAR1 antagonist	TAAR1 ag	core dimer inh	TAAR1 ag confirm	Ga16 nonsel ag	TAAR1 desens	Ga16 antag count
COc1ccc(Cc2nnc(NC(=O)CSc3ccccc3)s2)cc1	-10	6	50*	49*	7	8	0	3	7
NC(Cc1ccc(Cl)cc1)c1csc(NC(=O)NCCc2ccccc2)n1 (stereo not drawn)	/	12	68*	75*	/	60*	30*	63*	51*
CCCCCCCCN1C(=O)[C@@H](CC(=O)NCc2cccc3ccccc23)C[C@@]2(C(=O)OC)C1=C[C@H](C(C)(C)C)O[C@@H]2C	/	0	-13	15	/	/	/	/	/
N#Cc1c(-c2ccccc2Cl)cc(C2CC2)nc1N	-2	-1	0	92*	0	100*	60*	38	16
OCCNc1nc(Nc2ccccc2)nc2ccccc12	-7	-1	92*	97*	-3	89*	2	98*	11
COc1ccc(S[C@]2(C(=O)N3CCN(C(C)=O)CC3)CC(=O)N(C(=O)C3CC3)[C@@H]2c2ccc(OC)cc2)cc1	/	5	/	/	/	/	/	/	/
O=C(O)c1cccc(-c2ccc(/C=N/NC(=O)C3COc4ccccc4O3)o2)c1 (stereo not drawn)	26	18	0	8	-2	/	/	/	/
O=C(Nc1cccc(Oc2c(F)c(F)c(F)c(F)c2F)c1)N1C[C@@H]2C[C@@H](C1)c1cccc(=O)n1C2	4	2	-22	4	-1	/	/	/	/
Fc1ccc(Nc2nc(N3CCOCC3)c3ccccc3n2)cc1	/	1	63*	65*	-5	65*	7	42	16
COc1ccc2c(c1)CN1C(=O)N(CC(C)C)S(=O)(=O)CC21 (stereo not drawn)	/	4	/	/	/	/	/	/	/
O=S(=O)(CCNCCc1ccccc1)NC1CCCCC1	/	0	13	42*	/	60*	1	17	-2
O=C(O)C1C2C=CC(C2)C1C(=O)NCCC1=CCCCC1 (stereo not drawn)	-4	-2	71*	72*	0	89*	2	84*	6
CN(C)c1cccc(/C=C2\CC3(OC(=O)c4ccc(Cl)cc4)CCCN2C3)c1 (stereo not drawn)	/	8	/	/	/	/	/	/	/
Cc1nn(C)cc1C=NCCOCc1ccccc1	8	-1	7	44*	1	66*	3	12	-5
O=S1(=O)c2ccc(Br)cc2OC[C@H](Cc2ccccc2)N1Cc1cn(Cc2ccc(Br)cc2)nn1	/	2	/	/	/	/	/	/	/
COc1ccc(CC(N)c2csc(Nc3ccc(S(C)(=O)=O)cc3)n2)cc1 (stereo not drawn)	/	10	-19	10	/	/	/	/	/
Cc1ccc(/C=N/NC(=O)c2nnn(-c3nonc3N)c2CN(C)C)s1	-2	0	-30	2	8	/	/	/	/
O=C(O)c1ccc(COc2ccc(CO)cc2Cl)cc1	6	3	-7	-2	3	/	/	/	/
O=C(N/N=C/c1ccc(OC(=O)c2cccc(Br)c2)cc1)c1cccnc1	1	2	12	1	5	/	/	/	/
CCCCNC(=O)c1onc(CSc2ccccc2)c1C(=O)O	5	11	1	-2	6	/	/	/	/
CC(C)Cc1ccc(C(C)C(=O)Nc2ccc(O)cc2)cc1 (stereo not drawn)	-5	-1	93*	119*	0	108*	71*	101*	82*
ClC(Cl)(c1nnnn1-c1ccccc1)c1nnnn1-c1ccccc1	-6	-1	38	58*	1	52*	24*	36	29*
COc1cc(/C=C2/SC(=S)N(Cc3ccccc3)C2=O)cc(Cl)c1O	48*	14	89*	103*	8	182*	198*	101*	100*
Nc1nc(SCC(=O)NCCc2ccccc2)[nH]c(=O)c1-c1ccccc1	-12	1	19	62*	-1	53*	0	13	7
FC(F)(F)c1cc(CO[C@@H]2CCCN[C@@H]2c2ccccc2)cc(C(F)(F)F)c1	/	3	15	70*	-10	37	29*	8	4
SMILES	HCV NS3 hel inh	rCAG RNA binder	TAAR1 antagonist	TAAR1 ag	core dimer inh	TAAR1 ag confirm	Ga16 nonsel ag	TAAR1 desens	Ga16 antag count
O=C(NCCc1ccccc1)C(c1ccncc1)N(C(=O)c1csnn1)C1CC1 (stereo not drawn)	-20	1	49*	83*	-2	91*	0	68*	1
Cc1nc(N)c(C#N)c(-c2ccccc2Cl)c1C	4	-1	-8	73*	0	66*	44*	6	9
O=C(O)c1ccc(NC(=O)c2cccc(N3C(=O)C4C5CCC(C5)C4C3=O)c2)cc1 (stereo not drawn)	11	2	-9	1	-3	/	/	/	/
O=C(OCc1cn(Cc2ccccc2Cl)nn1)N1CCOCC1	/	3	/	/	/	/	/	/	/
NC(=S)NNC(=O)C12CC3CC(CC(C3)C1)C2	-3	4	80*	140*	9	136*	108*	102*	94*
CC(C)CN1CC(C)C(=O)N(c2ccccc2)C1=O (stereo not drawn)	/	1	21	63*	/	2	3	8	5
CN(C)c1ccc(-c2csc(C(O)c3ccc(F)cc3)n2)cc1 (stereo not drawn)	/	9	91*	77*	/	90*	59*	98*	73*
Cc1ccc2c(c1)N(CC(=O)Nc1c(C)cccc1C)C(=O)c1cccnc1O2	-6	-3	-23	3	1	/	/	/	/
Cc1ccc(SCc2nc(-c3ccncc3)no2)cc1	-9	-6	-4	52*	-9	9	4	6	7
Cc1ccc(Nc2cc(C)nc(N3CCOCC3)n2)cc1	-3	-8	-6	42*	0	35	1	19	6
O=C(CC1CCCC1)N[C@H](C(=O)N1CCC[C@H]1C(=O)NCCc1ccccc1Cl)c1ccccc1	/	0	53*	55*	/	86*	7	79*	11
